Each molecule was assayed on Smooth muscle of trachea (assay: Anti-asthmatic activity in guinea pig tracheal smooth muscle ring assessed as reduction in acetylcholine-induced muscle contractions by measuring muscle relaxation at 0.75 mmol/l after 60 mins (reference value: 7.73 +/- 4.81%)). Conditions: not given.
Assay type: functional, Cavia porcellus
Design: scale not given: the % may be the effect or the level left
In short: (§1)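 Guinea pig tracheal rings were held in Krebs-Henseleit at 36.5±0.5°C under 95% O2/5% CO2, at 1.0 g resting tension with 60-min equilibration. Isometric tension was recorded after acetylcholine-induced contraction. The read-out was percentage change in smooth muscle tension with compound, as means±S.D (n=10).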

Structure (SMILES) | Activity
CC1=CCC(C(C)(C)OC(=O)C(C)C)CC1 (stereo not given) | 19.88%
CCC(=O)OC(C)(C)C1CC=C(C)CC1 (stereo not given) | 18.18%
CC(=O)OC(C)(C)C1CC=C(C)CC1 (stereo not given) | 34.35%
CC1=CCC(C(C)(C)OC(=O)CSCC(O)CO)CC1 (stereo not given) | 34.84%
CCCC(=O)OC(C)(C)C1CC=C(C)CC1 (stereo not given) | 21.2%
CC1=CCC(C(C)(C)OC(=O)C(C)(C)C)CC1 (stereo not given) | 25.49%
CC1=CCC(C(C)(C)OC=O)CC1 (stereo not given) | 14.62%

What follows are molecules tested on Smooth muscle of trachea (assay: Anti-asthmatic activity in guinea pig tracheal smooth muscle ring assessed as reduction in acetylcholine-induced muscle contractions by measuring muscle relaxation at 1.25 mmol/l after 60 mins (reference value: 13.59 +/- 9.14%)). Conditions: not given.
Assay type: functional, Cavia porcellus
Design: scale not given: the % may be the effect or the level left
In short: as §1

Structure (SMILES) | Activity
CC1=CCC(C(C)(C)OC(=O)C(C)C)CC1 (stereo not given) | 22.79%
CCC(=O)OC(C)(C)C1CC=C(C)CC1 (stereo not given) | 23.22%
CC(=O)OC(C)(C)C1CC=C(C)CC1 (stereo not given) | 47.72%
CC1=CCC(C(C)(C)OC(=O)CSCC(O)CO)CC1 (stereo not given) | 65.29%
CCCC(=O)OC(C)(C)C1CC=C(C)CC1 (stereo not given) | 25.47%
CC1=CCC(C(C)(C)OC(=O)C(C)(C)C)CC1 (stereo not given) | 28.02%
CC1=CCC(C(C)(C)OC=O)CC1 (stereo not given) | 21.57%

The molecules below were run on Smooth muscle of trachea (assay: Anti-asthmatic activity in guinea pig tracheal smooth muscle ring assessed as reduction in acetylcholine-induced muscle contractions after 60 mins). Conditions: Cavia porcellus.
Assay type: functional, tissue-based
In short: as §1

Structure (SMILES) | Activity
CC1=CCC(C(C)(C)OC(=O)C(C)C)CC1 (stereo not given) | Dose-dependent effect
CC1=CCC(C(C)(C)OC(=O)CN(CCO)CCO)CC1 (stereo not given) | Dose-dependent effect
CCC(=O)OC(C)(C)C1CC=C(C)CC1 (stereo not given) | Dose-dependent effect
CC1=CCC(C(C)(C)OC(=O)CN2CCCCC2)CC1 (stereo not given) | Dose-dependent effect
CC1=CCC(C(C)(C)OC(=O)CN2CCC(O)CC2)CC1 (stereo not given) | Dose-dependent effect
CCCCCCCCCCCCCCCCCC(=O)OC(C)(C)C1CC=C(C)CC1 (stereo not given) | Dose-dependent effect
CCCCCCCCCCCCCC(=O)OC(C)(C)C1CC=C(C)CC1 (stereo not given) | Dose-dependent effect
CC1=CCC(C(C)(C)OC(=O)CN2CCC(=O)CC2)CC1 (stereo not given) | Dose-dependent effect
CC1CCC(C(C)(C)O)CC1 (stereo not given) | Dose-dependent effect
CC(=O)OC(C)(C)C1CC=C(C)CC1 (stereo not given) | Dose-dependent effect
CC1=CCC(C(C)(C)OC(=O)CO[N+](=O)[O-])CC1 (stereo not given) | Dose-dependent effect
CC1=CCC(C(C)(C)OC(=O)CSCC(O)CO)CC1 (stereo not given) | Dose-dependent effect
CCCC(=O)OC(C)(C)C1CC=C(C)CC1 (stereo not given) | Dose-dependent effect
CC1=CCC(C(C)(C)OC(=O)C(C)(C)C)CC1 (stereo not given) | Dose-dependent effect
CC1=CCC(C(C)(C)OC(=O)CSCCO)CC1 (stereo not given) | Dose-dependent effect
CC1=CCC(C(C)(C)OC(=O)CN2CCOCC2)CC1 (stereo not given) | Dose-dependent effect
Cn1c(=O)c2[nH]cnc2n(C)c1=O | Dose-dependent effect
CC1=CCC(C(C)(C)O)CC1 (stereo not given) | Dose-dependent effect
CCN(CC)CC(=O)OC(C)(C)C1CC=C(C)CC1 (stereo not given) | Dose-dependent effect
CC1=CCC(C(C)(C)OC(=O)CN(C)CCO)CC1 (stereo not given) | Dose-dependent effect
CC1=CCC(C(C)(C)OC=O)CC1 (stereo not given) | Dose-dependent effect

These molecules were tested against Adrenergic receptor beta (Rattus norvegicus) (UniProt P18090+P10608+P26255) (assay: Agonist activity at beta-adrenergic receptor in rat airway smooth muscle cells assessed as reduction in acetylcholine-induced muscle contractions by measuring cAMP levels after 18 hrs post acetylcholine stimulation by ELISA (reference value: 8.402 +/- 0.041 nmol/l)). Conditions: not given.
Assay type: functional
In short: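 Rat airway smooth muscle cells (passages 4–6) were seeded at 5×10^4/mL and grown for 48 h. They were stimulated with acetylcholine 0.33 mmol/L for 4 h, then exposed to compound for 18 h. Cells were trypsinized (0.25%, 2 min) and sonicated, and cAMP in the supernatant was measured by ELISA.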

Structure (SMILES) | Activity
CC1=CCC(C(C)(C)OC(=O)CN(CCO)CCO)CC1 (stereo not given) | 8.94 nmol/L
CC1=CCC(C(C)(C)OC(=O)CN2CCC(O)CC2)CC1 (stereo not given) | 8.98 nmol/L
CC1=CCC(C(C)(C)OC(=O)CSCC(O)CO)CC1 (stereo not given) | 8.76 nmol/L
CC1=CCC(C(C)(C)OC(=O)CSCCO)CC1 (stereo not given) | 8.82 nmol/L
CC1=CCC(C(C)(C)OC(=O)CN2CCOCC2)CC1 (stereo not given) | 8.81 nmol/L
Cn1c(=O)c2[nH]cnc2n(C)c1=O | 8.6 nmol/L
CC1=CCC(C(C)(C)O)CC1 (stereo not given) | 8.51 nmol/L
CCN(CC)CC(=O)OC(C)(C)C1CC=C(C)CC1 (stereo not given) | 9.53 nmol/L
CC1=CCC(C(C)(C)OC(=O)CN(C)CCO)CC1 (stereo not given) | 9.01 nmol/L

Each molecule was assayed on Rattus norvegicus (assay: Anti-asthmatic activity in ovalbumin-induced asthmatic Sprague-Dawley rat model assessed as improvement in lung function by measuring dynamic compliance of the airway at 1.6 g/kg, po co-administered with OVA from day 15 to 21 of experiment period (reference value: 0.46 +/- 0.17)). Conditions: not given.
Assay type: functional

Structure (SMILES) | Activity
CC1=CCC(C(C)(C)OC(=O)CSCCO)CC1 (stereo not given) | 0.88
CC1=CCC(C(C)(C)OC(=O)CN(C)CCO)CC1 (stereo not given) | 0.84

These molecules were tested on Rattus norvegicus (assay: Anti-asthmatic activity in ovalbumin-induced asthmatic Sprague-Dawley rat model assessed as improvement in lung function by measuring airway resistance at 1.6 g/kg, po co-administered with OVA from day 15 to 21 of experiment period (reference value: 67.33 +/- 10.54)). Conditions: not given.
Assay type: functional

Structure (SMILES) | Activity
CC1=CCC(C(C)(C)OC(=O)CSCCO)CC1 (stereo not given) | 41.69
CC1=CCC(C(C)(C)OC(=O)CN(C)CCO)CC1 (stereo not given) | 51.69

What follows are molecules tested on Rattus norvegicus (assay: Anti-asthmatic activity in ovalbumin-induced asthmatic Sprague-Dawley rat model assessed as improvement in lung function by measuring dynamic compliance of the airway at 1 g/kg, po co-administered with OVA from day 15 to 21 of experiment period (reference value: 0.46 +/- 0.17)). Conditions: not given.
Assay type: functional

Structure (SMILES) | Activity
CC1=CCC(C(C)(C)O)CC1 (stereo not given) | 0.53

These molecules were tested on Rattus norvegicus (assay: Anti-asthmatic activity in ovalbumin-induced asthmatic Sprague-Dawley rat model assessed as improvement in lung function by measuring airway resistance at 1 g/kg, po co-administered with OVA from day 15 to 21 of experiment period (reference value: 67.33 +/- 10.54)). Conditions: not given.
Assay type: functional

Structure (SMILES) | Activity
CC1=CCC(C(C)(C)O)CC1 (stereo not given) | 60.57

Each molecule was assayed on Rattus norvegicus (assay: Anti-asthmatic activity in ovalbumin-induced asthmatic Sprague-Dawley rat model assessed as IL-14 levels in serum at 1.6 g/kg, po co-administered with OVA from day 15 to 21 of experiment period (reference value: 16.04 +/- 1.41 pg/ml)). Conditions: not given.
Assay type: functional

Structure (SMILES) | Activity
CC1=CCC(C(C)(C)OC(=O)CSCCO)CC1 (stereo not given) | 14 pg/mL
CC1=CCC(C(C)(C)OC(=O)CN(C)CCO)CC1 (stereo not given) | 15.66 pg/mL

The molecules below were run on Rattus norvegicus (assay: Anti-asthmatic activity in ovalbumin-induced asthmatic Sprague-Dawley rat model assessed as IL-14 levels in serum at 1 g/kg, po co-administered with OVA from day 15 to 21 of experiment period (reference value: 16.04 +/- 1.41 pg/ml)). Conditions: not given.
Assay type: functional

Structure (SMILES) | Activity
CC1=CCC(C(C)(C)O)CC1 (stereo not given) | 15.5 pg/mL

These molecules were tested on Rattus norvegicus (assay: Anti-asthmatic activity in ovalbumin-induced asthmatic Sprague-Dawley rat model assessed as IL-17 levels in serum at 1.6 g/kg, po co-administered with OVA from day 15 to 21 of experiment period (reference value: 16.85 +/- 1.13 pg/ml)). Conditions: not given.
Assay type: functional

Structure (SMILES) | Activity
CC1=CCC(C(C)(C)OC(=O)CSCCO)CC1 (stereo not given) | 15.09 pg/mL
CC1=CCC(C(C)(C)OC(=O)CN(C)CCO)CC1 (stereo not given) | 16.35 pg/mL

Each molecule was assayed on Rattus norvegicus (assay: Anti-asthmatic activity in ovalbumin-induced asthmatic Sprague-Dawley rat model assessed as IL-17 levels in serum at 1 g/kg, po co-administered with OVA from day 15 to 21 of experiment period (reference value: 16.85 +/- 1.13 pg/ml)). Conditions: not given.
Assay type: functional

Structure (SMILES) | Activity
CC1=CCC(C(C)(C)O)CC1 (stereo not given) | 16.19 pg/mL

Each molecule was assayed on Rattus norvegicus (assay: Anti-asthmatic activity in ovalbumin-induced asthmatic Sprague-Dawley rat model assessed as IL-14 levels in serum at 0.5 mg/kg, po co-administered with OVA from day 15 to 21 of experiment period (reference value: 16.04 +/- 1.41 pg/ml)). Conditions: not given.

Structure (SMILES) | Activity
CC(=O)OCC(=O)[C@@]1(O)[C@H](C)C[C@H]2[C@@H]3CCC4=CC(=O)C=C[C@]4(C)[C@@]3(F)[C@@H](O)C[C@@]21C [DEXAMETHASONE ACETATE] | 14.31 pg/mL

What follows are molecules tested on Rattus norvegicus (assay: Anti-asthmatic activity in ovalbumin-induced asthmatic Sprague-Dawley rat model assessed as IL-17 levels in serum at 0.5 mg/kg, po co-administered with OVA from day 15 to 21 of experiment period (reference value: 16.85 +/- 1.13 pg/ml)). Conditions: not given.

Structure (SMILES) | Activity
CC(=O)OCC(=O)[C@@]1(O)[C@H](C)C[C@H]2[C@@H]3CCC4=CC(=O)C=C[C@]4(C)[C@@]3(F)[C@@H](O)C[C@@]21C [DEXAMETHASONE ACETATE] | 16.06 pg/mL

Each molecule was assayed on Rattus norvegicus (assay: Anti-asthmatic activity in ovalbumin-induced asthmatic Sprague-Dawley rat model assessed as improvement in lung function by measuring airway resistance at 0.5 mg/kg, po co-administered with OVA from day 15 to 21 of experiment period (reference value: 67.33 +/- 10.54)). Conditions: not given.

Structure (SMILES) | Activity
CC(=O)OCC(=O)[C@@]1(O)[C@H](C)C[C@H]2[C@@H]3CCC4=CC(=O)C=C[C@]4(C)[C@@]3(F)[C@@H](O)C[C@@]21C [DEXAMETHASONE ACETATE] | 41.51

The molecules below were run on Rattus norvegicus (assay: Anti-asthmatic activity in ovalbumin-induced asthmatic Sprague-Dawley rat model assessed as improvement in lung function by measuring dynamic compliance of the airway at 0.5 mg/kg, po co-administered with OVA from day 15 to 21 of experiment period (reference value: 0.46 +/- 0.17)). Conditions: not given.

Structure (SMILES) | Activity
CC(=O)OCC(=O)[C@@]1(O)[C@H](C)C[C@H]2[C@@H]3CCC4=CC(=O)C=C[C@]4(C)[C@@]3(F)[C@@H](O)C[C@@]21C [DEXAMETHASONE ACETATE] | 0.66

Reference: ChEMBL document CHEMBL4138217, “Discovery of a novel series of α-terpineol derivatives as promising anti-asthmatic agents: Their design, synthesis, and biological evaluation” (2018)
